# Peptide text beside a SMILES is read from it.
# Tests used:
# [1] = system: Myeloperoxidase activity (a measure of neutrophil migration); assay: Myeloperoxidase; type: in vivo, mouse; details: for effect on MPO activity: 10 μM
# Procedure, shortened: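 Jejunum or colon of wild-type and PepT1 knockout mice perfused in situ with Krebs–Ringer buffer (jejunum 0.067, colon 0.1 mL/min) for 30 min. Then 10 μM test compound, ± 50 mM GlyGly, for 4 h. MPO by o-dianisidine/H2O2 oxidation at pH 6.0, A460 over 2 min, reported as IU/g wet tissue. n = 5, mean ± SE, ANOVA/Tukey.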
# PepT1 [2] = target: T1, PepT1 (Mus musculus, UniProt Q9JIP7); assay: In situ single-pass jejunal perfusion of [3H]fMet-Leu-Phe; type: in vivo
# T1 sequence (Q9JIP7 1-709): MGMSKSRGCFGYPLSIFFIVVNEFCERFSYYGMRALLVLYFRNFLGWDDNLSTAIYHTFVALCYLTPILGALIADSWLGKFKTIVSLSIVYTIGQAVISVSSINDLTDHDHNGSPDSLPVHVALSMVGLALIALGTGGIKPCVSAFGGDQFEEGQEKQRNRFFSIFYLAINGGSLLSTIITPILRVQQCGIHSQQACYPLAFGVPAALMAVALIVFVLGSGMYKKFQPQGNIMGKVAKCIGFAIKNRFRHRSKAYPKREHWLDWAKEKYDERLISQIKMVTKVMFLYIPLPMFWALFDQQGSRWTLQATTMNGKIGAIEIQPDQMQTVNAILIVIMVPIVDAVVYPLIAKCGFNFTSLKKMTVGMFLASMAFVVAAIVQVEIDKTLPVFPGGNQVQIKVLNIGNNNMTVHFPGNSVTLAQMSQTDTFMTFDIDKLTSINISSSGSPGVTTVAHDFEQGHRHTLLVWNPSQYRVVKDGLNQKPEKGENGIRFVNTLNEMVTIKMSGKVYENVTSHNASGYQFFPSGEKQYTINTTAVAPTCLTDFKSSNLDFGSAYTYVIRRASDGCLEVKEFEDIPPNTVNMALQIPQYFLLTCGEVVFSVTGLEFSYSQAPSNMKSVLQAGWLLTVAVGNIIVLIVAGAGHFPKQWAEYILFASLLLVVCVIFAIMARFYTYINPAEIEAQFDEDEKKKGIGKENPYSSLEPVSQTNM
# PepT1 [3] = target: T1, PepT1; assay: Regional intestinal permeability; type: in vivo
# Procedure, shortened: (§1)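 Each region perfused separately in situ in fasted, pentobarbital-anaesthetised (40–60 mg/kg ip) wild-type and PepT1 knockout mice at 31 °C. Perfusate: 135 mM NaCl, 5 mM KCl, 10 mM MES pH 6.5, [14C]inulin, 2 μCi/ml (0.1 μM) labelled compound, 100 mM Phe, 0.1 mL/min. Outflow sampled every 10 min for 90 min and counted. Inulin-corrected steady-state Peff from parallel-tube model; n = 6.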
# PepT1 [4] = assay: Regional intestinal permeability; type: in vivo, mouse; details: colon, 0.1 μM
# Procedure, shortened: as §1
# [5] = Exposure in portal vein during jejunal perfusion; type: in vivo, mouse; details: 90 min jejunal perfusion of 0.1 μM [3H-Phe]fMet-Leu-Phe, wild-type mice
# Procedure, shortened: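 Wild-type jejunal single-pass perfusion with 2 μCi/ml (0.1 μM) [3H-Phe]-labelled tripeptide; portal venous blood drawn at 80–90 min. Intact tripeptide and [3H-Phe] measured by HPLC with radiochemical detection: isocratic 30% acetonitrile plus 0.1% TFA, 1.0 mL/min, ambient. Peaks assigned with radiolabelled standards.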
# [6] = Metabolism in intestinal segments; type: in vitro ADME, mouse; details: wild-type mice, 0.8 mM, 5 min, 37 °C
# Procedure, shortened: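 Wild-type intestinal pieces, 1 cm, opened longitudinally to expose the lumen. Incubated in PBS pH 7.4 with 0.8 mM test compound, 5 min, 37 °C, then iced and stopped with 10% TFA. Spun 12 000g, 5 min. Supernatant on reversed-phase C18 HPLC, UV 210 nm, 15–30% acetonitrile (0.1% TFA) gradient over 30 min. Parent and fragments identified with standards.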
# [7] = Hydrolysis kinetics in jejunal homogenates; type: in vitro ADME, mouse; details: 0.4–100 μM, 1 min, 37 °C
# Procedure, shortened: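 Jejunal mucosa scraped from wild-type or PepT1 knockout mice and homogenised in ice-cold PBS for 2 min. Spun at 12 000g for 15 min; supernatant protein at 0.5 mg/mL. Incubated with [3H-Phe]-labelled test compound at 0.4–100 μM, 1 min, 37 °C. Stopped with 10% TFA, HPLC with radiochemical detection. Rate from parent loss; Vmax and Km fitted; n = 4, mean ± SE.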
# [8] = 50 mM inhibitor, jejunal perfusion, PepT1 knockout mice
# [9] = 50 mM inhibitor, jejunal perfusion, wild-type mice
smiles,measurement,setting,value
"NCC(=O)NCC(=O)O [GlyGly, glycylglycine] (H-Gly-Gly-OH)",effect of coperfused dipeptide on fMet-Leu-Phe-induced MPO activity,"[1]; jejunum, wild-type mice, 10 μM fMet-Leu-Phe + 50 mM GlyGly, 4 h",returned to control values
"NCC(=O)N1CCC[C@H]1C(=O)O [GlyPro, glycylproline] (H-Gly-Pro-OH)",Ki,PepT1 [2],100 mM
same,reduction of fMet-Leu-Phe uptake by inhibitor,"PepT1 [2]; 50 mM inhibitor, 0.1 μM [3H]fMet-Leu-Phe, jejunal perfusion, wild-type mice",33%
same,effect of inhibitor on permeability of fMet-Leu-Phe,PepT1 [2]; [8],but not in PepT1 knockout animals
same,effect of inhibitor on permeability of fMet-Leu-Phe,PepT1 [2]; [9],significantly reduced
N[C@@H](Cc1c[nH]cn1)C(=O)O [L-histidine],effect of inhibitor on permeability of fMet-Leu-Phe,PepT1 [2]; [8],no effect
same,effect of inhibitor on permeability of fMet-Leu-Phe,PepT1 [2]; [9],no effect
"CSCC[C@H](NC=O)C(=O)N[C@@H](CC(C)C)C(=O)N[C@@H](Cc1ccccc1)C(=O)O [fMet-Leu-Phe, N-formyl-methionyl-leucyl-phenylalanine]",residual permeability in PepT1 knockout relative to wild-type mice,"PepT1 [3]; duodenal, jejunal and ileal segments, on average",~10%
same,effective permeability in PepT1 knockout versus wild-type mice,"PepT1 [3]; duodenum, jejunum and ileum, 0.1 μM",considerably lower
same,effective permeability in PepT1 knockout versus wild-type mice,PepT1 [4],did not differ between the two genotypes
same,effect on MPO activity,"[1]; colon, wild-type and PepT1 null mice, 4 h",without change
same,effect on MPO activity,"[1]; jejunum, PepT1 knockout mice, 4 h",no effect
same,increase in MPO activity,"[1]; jejunum, wild-type mice, 4 h perfusion of 10 μM fMet-Leu-Phe",about 2 fold
same,intact tripeptide in portal vein,[5],no intact tripeptide was found
same,hydrolysis in intestinal segments,[6]; duodenum and jejunum,substantial hydrolysis
same,hydrolysis in intestinal segments,[6]; ileum and colon,only minor hydrolysis
same,Vmax of hydrolysis,[7]; PepT1 knockout mice,3.3 ± 0.1 nmol/mg/min
same,Vmax of hydrolysis,[7]; wild-type mice,3.2 ± 0.2 nmol/mg/min
